Values joined by “and” are separate entries in the source; they are usually repeats but may differ in a detail not shown here. Equal entries are not always repeated.
Legend:
[1] = Cytotoxic activity against BSC cells; format: cell-based; settings: Cercopithecidae
Summary of the method: (§1)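 Cytotoxicity was scored visually in uninfected HFF or BSC-1 monolayers within the plaque-reduction assays. Drug-induced cytopathology was read at 35- and 60-fold magnification on a 0 to 4+ scale on the day plaques were stained and counted.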

[2] = system: Human alphaherpesvirus 1; assay: Inhibition of herpes simplex virus (HSV-1) in plaque reduction assay; format: functional, organism-based
Summary of the method: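 HSV-1 S-148 strain plaque reduction in BSC-1 monkey kidney monolayers, with about 100 PFU inoculum and compound dissolved in the overlay medium. IC50 came from linear regression of percent inhibition against log concentration, with a positive control in each set.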

[3] = system: Human alphaherpesvirus 1; assay: Inhibition of herpes simplex virus (HSV-1) in yield reduction assay; format: functional, organism-based
[4] = system: Human betaherpesvirus 5; assay: Inhibition of human cytomegalovirus (HCMV) in plaque reduction assay; format: functional, organism-based
Summary of the method: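 HCMV Towne strain (plaque-purified P0) plaque reduction in HFF monolayers in MEM(E) with 10% FBS. Inoculum held about 50 PFU, with compound dissolved in the overlay medium. IC50 came from linear regression of percent inhibition against log concentration, with ganciclovir or acyclovir positive controls in every set; two to five experiments.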

[5] = system: Neoplastic cell line; assay: Cytotoxic activity against KB cells.; format: cell-based; settings: Homo sapiens
Summary of the method: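 KB cells (human oral epidermoid carcinoma) grown in MEM(H) with 5% FBS. Compound effect on incorporation of radiolabelled precursors into DNA, RNA and protein was measured. IC50s came from linear regression of percent inhibition against log concentration, and the three IC50s were averaged.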

[6] = Cytotoxic activity against HFF cells.; format: cell-based; settings: Homo sapiens; summary of the method: as §1
[7] = system: L1210; assay: In vitro inhibition of L1210 cell growth.; format: functional, Mus musculus; set-up: concentration or dose not given beside the values
Summary of the method: (§2)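 Murine L1210 leukemia cells in static suspension culture in Fischer's medium with compound for 4 days. Growth rate is the ratio of control to treated population doubling time; where the rate changed, the final rate was used. IC50 is the concentration giving 50% of control growth rate; single-concentration value at 100 μM.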

[8] = system: L1210; assay: In vitro inhibition of L1210 cell growth to half of the control rate; format: functional, cell-based; settings: Mus musculus; summary of the method: as §2

For `Nc1nc2c(ncn2COCCO)c(=O)[nH]1` [ACYCLOVIR], which IC50 [1] is on record?
The IC50 was > 100 µM.

What about the IC50 [2] of the same compound?
Its IC50 is 4 µM.

And the IC90 [3]?
Its IC90 is 7 µM.

What about the IC50 [4] of the same compound?
Its IC50 is 63 µM.

What about the IC50 [5] of the same compound?
Its IC50 is > 100 µM.

With `CNc1ncnc2c1c(Br)cn2COC(CO)CO` as the compound, how does the IC50 [1] read?
The IC50 was > 100 µM.

And the IC50 [2]?
The IC50 was > 100 µM.

And the IC50 ([4]; Human betaherpesvirus 5)?
The IC50 was > 100 µM.

What about the IC50 [6] of the same compound?
The IC50 was > 100 µM.

What about the Activity [7] of the same compound?
The Activity was 100%.

Which IC50 [1] does the source give for `CCNc1ncnc2c1c(Br)cn2COC(CO)CO` here?
The IC50 was > 100 µM.

What about the IC50 [2] of the same compound?
The IC50 was > 100 µM.

And the IC50 ([4]; Human betaherpesvirus 5)?
The IC50 was > 100 µM.

What about the IC50 [6] of the same compound?
The IC50 was > 100 µM.

And the Activity [7]?
The Activity was 95%.

Which results are given for `CCNc1ncnc2c1c(Cl)cn2COC(CO)CO`?
IC50 [1]: > 100 µM; IC50 [2]: > 100 µM; IC50 ([4]; Human betaherpesvirus 5): 100 µM; IC50 [6]: > 100 µM; Activity [7]: 78%; IC50 [8]: > 100 µM

Which IC50 ([4]; Human betaherpesvirus 5) does the source give for `OCC(CO)OCn1ccc2cncnc21` here?
The IC50 was > 100 µM.

What about the IC50 [6] of the same compound?
Its IC50 is > 100 µM.

What about the Activity [7] of the same compound?
Its Activity is 100%.

Which IC50 [2] does the source give for `Nc1ncnc2c1c(I)cn2COC(CO)CO` here?
The IC50 was 4 µM.

And the IC50 [4]?
The IC50 was 3.1 µM and 0.9 µM.

And the IC50 [6]?
Its IC50 is > 100 µM.

What about the Activity [7] of the same compound?
The Activity was 6%.

And the IC50 [8]?
Its IC50 is 2.8 µM.

With `OC[C@H]1O[C@@H](n2cc(Br)c3c(NO)ncnc32)[C@H](O)[C@@H]1O` as the compound, how does the IC50 [4] read?
Its IC50 is 3 µM.

What about the IC50 ([4]; Human betaherpesvirus 5) of the same compound?
The IC50 was 5.6 µM.

What about the IC50 [6] of the same compound?
The IC50 was > 100 µM.

What about the IC50 [5] of the same compound?
The IC50 was > 100 µM.

And the Activity [7]?
Its Activity is 10%.

And the IC50 [8]?
Its IC50 is 25 µM.

With `Nc1ncnc2c1c(Br)cn2[C@@H]1O[C@H](CO)[C@@H](O)[C@H]1O` as the compound, how does the IC50 [4] read?
The IC50 was 3.4 µM.

And the IC50 [5]?
The IC50 was 2.3 µM.

What about the Activity [7] of the same compound?
The Activity was 9%.

And the IC50 [8]?
Its IC50 is 4 µM.

From ChEMBL document CHEMBL1124846, “Synthesis, antiproliferative, and antiviral activity of certain 4-substituted and 4,5-disubstituted 7-[(1,3-dihydroxy-2-propoxy)methyl]pyrrolo[2,3-d]pyrimidines” (J Med Chem, 1990)
